# In ChEMBL document CHEMBL1144398, “Structure-based design, parallel synthesis, structure-activity relationship, and molecular modeling studies of thiocarbamates, new potent non-nucleoside HIV-1 reverse transcriptase inhibitor isosteres of phenethylthiazolylthiourea derivatives” (J Med Chem, 2005):
# Legend:
# MT4 [1] = assay: Ratio of CC50 to that of EC50 determined in MT-4 cells; format: functional
# Summary of the method: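 Selectivity index, calculated as CC50/EC50. CC50 came from MTT viability of mock-infected MT-4 cells and EC50 from MTT-read protection of HIV-1-infected MT-4 cells from cytopathogenicity, with both run in parallel. Values are means of three experiments.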
# MT4 [2] = assay: Effective concentration require to protect MT-4 cells from human immunodeficiency virus type 1 induced cytopathogenicity was determined by MTT method; format: functional, cell-based
# Summary of the method: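 MT-4 cells infected with HIV-1, with test compounds added. Protection from virus-induced cytopathogenicity was read by MTT. EC50 is the concentration giving 50% protection. Values are means of three separate experiments, with variation among triplicates under 10%. Trovirdine served as the reference.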
# MT4 [3] = assay: Cytotoxic concentration required to reduce the viability of mock infected MT-4 cells determined by MTT method; format: functional; settings: Homo sapiens
# Summary of the method: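 Viability of mock-infected MT-4 cells, assayed in parallel with the antiviral test, read by MTT. CC50 is the concentration that lowers viability by 50%. Values are means of three separate experiments, with variation among triplicates under 10%. The highest concentration tested was 100 µM.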
Compound,SI (MT4 [1]),EC50 (MT4 [2]) [µM],CC50 (MT4 [3]) [µM]
O=C1c2ccccc2C(=O)N1CCOC(=S)Nc1ccccc1Cl,>5.9,17,> 100
Cc1cccc2c1C(=O)N(CCO/C(S)=N/c1ccc(Cl)cc1)C2=O,>2000,0.05,> 100
COc1ccc(NC(=S)OCCN2C(=O)c3ccccc3C2=O)cc1,>3333,0.03,> 100
CC(=O)c1ccc(NC(=S)OCCN2C(=O)c3ccccc3C2=O)cc1,>714,0.14,> 100
N#Cc1ccc(/N=C(/S)OCCNC(=O)c2ccccc2C(=O)O)cc1,>1000,0.1,> 100
CSc1cccc(NC(=S)OCCNC(=O)c2ccccc2C(=O)O)c1,>9.1,11,> 100
O=C(O)c1ccccc1C(=O)NCCO/C(S)=N\c1ccc(OCc2ccccc2)cc1,>200,0.5,> 100
Cc1ccc2c(c1)C(=O)N(CCO/C(S)=N/c1ccc([N+](=O)[O-])cc1)C2=O,>8000,0.01,80
CC(CN1C(=O)c2ccccc2C1=O)O/C(S)=N/c1ccc(C#N)cc1 (stereo not drawn),>2.7,36,> 100
CSc1cccc(NC(=S)OCCN2C(=O)c3ccccc3C2=O)c1,>14.3,7,> 100
COc1cccc(NC(=S)OCCN2C(=O)c3ccccc3C2=O)c1,>25,4,> 100
CCOc1ccc(NC(=S)OCCNC(=O)c2ccccc2C(=O)O)cc1,50,2,> 100
O=C1c2ccccc2C(=O)N1CCCOC(=S)Nc1ccccc1,,> 100,> 100
COC(=O)c1cccc(NC(=S)OCCN2C(=O)c3ccccc3C2=O)c1,>4.8,21,> 100
O=C1c2ccccc2C(=O)N1CCOC(=S)Nc1cccc2ccccc12,>15.4,6.5,> 100
Cc1ccc(NC(=S)OCCNC(=O)c2ccccc2C(=O)O)cc1,>250,0.4,> 100
CCN(CC)c1ccc(NC(=S)OCCN2C(=O)c3ccccc3C2=O)cc1,>71,1.4,> 100

Compound,SI (MT4 [1]),EC50 (MT4 [2]) [µM],CC50 (MT4 [3]) [µM]
O=C(O)c1ccccc1C(=O)NCCO/C(S)=N\c1cccc(Cl)c1,>33.3,3,> 100
CCc1ccc(NC(=S)OCCNC(=O)c2ccccc2C(=O)O)cc1,>333,0.3,> 100
O=C1CCC(=O)N1CCOC(=S)Nc1ccc(Cl)cc1,>42,2.4,> 100
O=C1c2ccccc2C(=O)N1CCOC(=S)Nc1cccc(C(F)(F)F)c1,>7.7,13,> 100
CN(C)c1ccc(NC(=S)OCCN2C(=O)c3ccccc3C2=O)cc1,>167,0.6,> 100
O=C(O)c1ccccc1C(=O)NCCO/C(S)=N\c1ccc(Cl)cc1,>1000,0.1,> 100
Cc1ccccc1/N=C(/S)OCCNC(=O)c1ccccc1C(=O)O,>3.7,27,> 100
CC(C)c1ccc(NC(=S)OCCNC(=O)c2ccccc2C(=O)O)cc1,>27,3.7,> 100
Cc1cccc(NC(=S)OCCN2C(=O)c3ccccc3C2=O)c1,>66.7,1.5,> 100
CC(CN1C(=O)c2ccccc2C1=O)O/C(S)=N/c1ccc(Cl)cc1 (stereo not drawn),>58.8,1.7,> 100
O=C1c2ccccc2C(=O)N1COC(=S)Nc1ccc([N+](=O)[O-])cc1,,> 23,23
O=C(O)c1ccccc1C(=O)NCCO/C(S)=N\c1ccccc1,>33.3,3,> 100
O=C(O)c1ccccc1C(=O)NCCO/C(S)=N\c1ccc(Br)cc1,>1000,0.1,> 100
Cc1ccc(/N=C(\S)OC(C)CN2C(=O)c3ccccc3C2=O)cc1 (stereo not drawn),>2.1,48,> 100
O=C(O)c1ccccc1C(=O)NCCO/C(S)=N\c1ccc(F)cc1,>400,0.25,> 100
O=C1C2C3C=CC(C3)C2C(=O)N1CCOC(=S)Nc1ccc([N+](=O)[O-])cc1 (stereo not drawn),,> 100,> 100
COC(=O)c1ccccc1/N=C(/S)OCCN1C(=O)c2ccccc2C1=O,,> 45,45
